Calls of active or inactive are those of the source. The calls are words filed in the database; no cut-off is given here.
Experiments:
Motilin receptor [1] = biological target: T1, Motilin receptor (Homo sapiens, UniProt O43193); assay: Activity at human motilin receptor transfected in HEK293 cells assessed as inhibition of motilin-induced intracellular calcium mobilization; assay type: functional, cell-based
Motilin receptor [2] = biological target: T1, Motilin receptor; assay: Agonist activity at human motilin receptor transfected in HEK293 cells assessed as inhibition of motilin-induced intracellular calcium mobilization at 30 uM; assay type: functional, cell-based
[3] = biological target: Motilin receptor (Oryctolagus cuniculus) (UniProt A5A4K8); assay: Agonist activity at rabbit duodenum motilin receptor by tissue contractility assay at 10 uM; assay type: functional
Motilin receptor (Oryctolagus cuniculus), sequence (A5A4K8 as listed by the source): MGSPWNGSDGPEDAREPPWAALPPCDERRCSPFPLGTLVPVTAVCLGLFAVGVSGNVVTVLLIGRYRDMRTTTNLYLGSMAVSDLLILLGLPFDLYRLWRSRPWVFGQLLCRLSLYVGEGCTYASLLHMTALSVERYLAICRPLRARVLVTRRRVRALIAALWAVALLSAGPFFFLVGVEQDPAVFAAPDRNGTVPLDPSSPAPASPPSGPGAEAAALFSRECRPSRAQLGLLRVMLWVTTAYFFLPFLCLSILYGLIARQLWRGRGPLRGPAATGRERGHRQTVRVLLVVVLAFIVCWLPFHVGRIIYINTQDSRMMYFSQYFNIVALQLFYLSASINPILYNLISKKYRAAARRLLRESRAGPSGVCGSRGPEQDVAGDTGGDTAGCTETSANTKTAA

Motilin receptor [4] = biological target: T2, Motilin receptor (Oryctolagus cuniculus, UniProt A5A4K8); assay: Inhibition of [125]I-motilin binding to rabbit motilin receptor
T2 sequence (A5A4K8 whole entry): as the sequence (A5A4K8 as listed by the source) above
Summary of the method: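 Rabbit colon membranes, homogenized in Tris–HCl pH 7.5 and centrifuged, with the pellet stored frozen. Bound tracer was separated by centrifugation. Nonspecific binding was taken with unlabeled porcine motilin. IC50 values are means of at least two separate determinations.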

[5] = biological target: Motilin receptor (Oryctolagus cuniculus) (UniProt A5A4K8); assay: Inhibition of [125]I-motilin binding to rabbit motilin receptor at 1 uM
Motilin receptor [6] = biological target: T2, Motilin receptor; assay: Inhibition of [125]I-motilin binding to rabbit motilin receptor
Motilin receptor [7] = biological target: T2, Motilin receptor; assay: Activity at rabbit duodenum motilin receptor by tissue contractility assay; assay type: functional

T1 sequence (O43193 whole entry): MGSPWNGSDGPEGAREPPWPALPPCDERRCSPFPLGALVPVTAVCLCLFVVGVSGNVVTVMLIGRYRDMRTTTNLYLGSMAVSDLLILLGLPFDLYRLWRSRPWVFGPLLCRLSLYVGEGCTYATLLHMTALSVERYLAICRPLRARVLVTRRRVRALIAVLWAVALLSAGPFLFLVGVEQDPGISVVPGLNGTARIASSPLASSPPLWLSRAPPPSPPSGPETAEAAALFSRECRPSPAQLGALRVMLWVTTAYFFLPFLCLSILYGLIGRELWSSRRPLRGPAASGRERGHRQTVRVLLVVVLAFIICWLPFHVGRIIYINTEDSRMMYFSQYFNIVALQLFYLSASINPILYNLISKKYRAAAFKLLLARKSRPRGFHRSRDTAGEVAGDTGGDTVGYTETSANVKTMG

Structure (SMILES): CC(C)(C)C(=O)N(Cc1ccccc1)[C@@H]1CCC[C@H](CN(C(=O)c2ccc(F)cc2)c2cccc(OCCN3CCCC3)c2)C1
- IC50 (Motilin receptor [1]): 338 nM
- Activity (Motilin receptor [2]): inactive
- Activity [3]: inactive

Structure (SMILES): O=C(Nc1ccccc1)N(CC1CCCC(N(Cc2ccccc2)C(=O)CCc2ccccc2)C1)c1cccc(OCCN2CCOCC2)c1 (stereo unspecified)
- IC50 (Motilin receptor [4]): 730 nM

Structure (SMILES): O=C(Nc1ccccc1)N(CC1=C[C@@](Cc2cccc(Cl)c2)(NC(=O)C(Cl)(Cl)Cl)CC1)c1cccc(OCCN2CCOCC2)c1
- IC50 (Motilin receptor [4]): 10 nM

Structure (SMILES): O=C(c1ccc(F)cc1)N(CC1CCCC(N(Cc2cccc([N+](=O)[O-])c2)C(=O)C(Cl)(Cl)Cl)C1)c1cccc(OCCN2CCCC2)c1 (stereo unspecified)
- IC50 (Motilin receptor [1]): 52 nM
- Activity (Motilin receptor [2]): inactive
- IC50 (Motilin receptor [4]): 14 nM
- Activity [3]: inactive

Structure (SMILES): O=C(Nc1ccccc1)N(CC1=C[C@@](Cc2ccccc2)(NC(=O)C(Cl)(Cl)Cl)CC1)c1cccc(OCCN2CCOCC2)c1
- IC50 (Motilin receptor [4]): 20 nM

Structure (SMILES): CC(C)(C)C(=O)N(Cc1ccccc1)[C@H]1CCC[C@@H](CN(C(=O)c2ccc(F)cc2)c2cccc(OCCN3CCCC3)c2)C1
- IC50 (Motilin receptor [1]): 2480 nM
- Activity (Motilin receptor [2]): inactive
- Activity [3]: inactive

Structure (SMILES): O=C(Nc1ccccc1)N(c1cccc(OCCN2CCOCC2)c1)C1CCC(CN(Cc2cccc(Cl)c2)C(=O)C(Cl)(Cl)Cl)C1 (stereo unspecified)
- inhibition [5]: 4%

Structure (SMILES): CC(C)(C)C(=O)N(Cc1ccccc1)C1CCCC(CN(C(=O)c2ccc(F)cc2)c2cccc(OCCN3CCOCC3)c2)C1 (racemic)
- Activity (Motilin receptor [2]): inactive
- IC50 (Motilin receptor [4]): 772 nM
- Activity [3]: inactive

Structure (SMILES): CC(C)(C)C(=O)N(Cc1ccccc1)C1CCCC(CN(C(=O)Nc2ccccc2)c2cccc(OCCN3CCCC3)c2)C1 (racemic)
- IC50 (Motilin receptor [6]): 21 nM

Structure (SMILES): O=C(c1ccc(F)cc1)N(CC1CCCC(N(Cc2ccccc2)C(=O)C(Cl)(Cl)Cl)C1)c1cccc(OCCN2CCCC2)c1 (racemic)
- IC50 (Motilin receptor [7]): 27 nM
- Activity (Motilin receptor [2]): inactive
- IC50 (Motilin receptor [4]): 58 nM
- Activity [3]: inactive

Structure (SMILES): O=C(Nc1ccccc1)N(CC1CCCC(N(Cc2ccccc2)C(=O)c2cccc([N+](=O)[O-])c2)C1)c1cccc(OCCN2CCOCC2)c1 (racemic)
- IC50 (Motilin receptor [4]): 1160 nM

Structure (SMILES): O=C(Nc1ccccc1)N(CC1CCCC(N(Cc2cccc([N+](=O)[O-])c2)C(=O)C(Cl)(Cl)Cl)C1)c1cccc(OCCN2CCOCC2)c1 (racemic)
- IC50 (Motilin receptor [4]): 35 nM

Structure (SMILES): O=C(Nc1ccccc1)N(CC1CCCC(N(Cc2ccccc2)C(=O)c2ccco2)C1)c1cccc(OCCN2CCOCC2)c1 (racemic)
- IC50 (Motilin receptor [4]): 656 nM

Structure (SMILES): O=C(Nc1ccccc1)N(CC1CCCC(N(Cc2ccccc2)C(=O)C(Cl)(Cl)Cl)C1)c1cccc(OCCN2CCOCC2)c1 (racemic)
- IC50 (Motilin receptor [4]): 957 nM

Structure (SMILES): CC(C)(C)C(=O)N(Cc1ccccc1)C1CCCC(CN(C(=O)c2ccc(F)cc2)c2cccc(OCCN3CCCC3)c2)C1 (racemic)
- IC50 (Motilin receptor [1]): 990 nM
- Activity (Motilin receptor [2]): inactive
- Activity [3]: inactive

Structure (SMILES): COc1cccc(C(=O)N(Cc2cccc(Cl)c2)C2CCCC(CN(C(=O)Nc3ccccc3)c3cccc(OCCN4CCOCC4)c3)C2)c1 (racemic)
- IC50 (Motilin receptor [4]): 650 nM

Structure (SMILES): O=C(c1ccc(F)cc1)N(CC1CCCC(N(Cc2cccc(Cl)c2)C(=O)C(Cl)(Cl)Cl)C1)c1cccc(OCCN2CCCC2)c1 (racemic)
- IC50 (Motilin receptor [1]): 267 nM
- Activity (Motilin receptor [2]): inactive
- IC50 (Motilin receptor [4]): 58 nM
- Activity [3]: inactive

Structure (SMILES): O=C(c1ccc(F)cc1)N(CC1CCCC(N(Cc2cccc(Cl)c2)C(=O)C(Cl)(Cl)Cl)C1)c1cccc(OCCN2CCCCC2)c1 (racemic)
- IC50 (Motilin receptor [1]): 228 nM
- IC50 (Motilin receptor [7]): 21 nM
- Activity (Motilin receptor [2]): inactive
- IC50 (Motilin receptor [4]): 63 nM
- Activity [3]: inactive

Structure (SMILES): CC(C)(C)C(=O)N(Cc1ccccc1)C1CCCC(CN(C(=O)Nc2ccccc2)c2cccc(OCCN3CCOCC3)c2)C1 (racemic)
- inhibition [5]: 50%

Structure (SMILES): COc1cccc(C(=O)N(Cc2cccc(Cl)c2)C2CCC(CN(C(=O)Nc3ccccc3)c3cccc(OCCN4CCOCC4)c3)CC2)c1 (racemic)
- inhibition [5]: 6%

Structure (SMILES): COc1cccc(C(=O)NC2CCCC(CN(C(=O)Nc3ccccc3)c3cccc(OCCN4CCOCC4)c3)C2)c1 (racemic)
- inhibition [5]: 26%

Structure (SMILES): O=C(Nc1ccccc1)N(CC1CCCC(N(Cc2cccc(C(F)(F)F)c2)C(=O)C(Cl)(Cl)Cl)C1)c1cccc(OCCN2CCOCC2)c1 (racemic)
- inhibition [5]: 58%

Structure (SMILES): O=C(Nc1ccccc1)N(CC1CCCC(N(Cc2cccc(Cl)c2)C(=O)C(Cl)(Cl)Cl)C1)c1cccc(OCCN2CCOCC2)c1 (racemic)
- inhibition [5]: 23%

Structure (SMILES): O=C(Nc1ccccc1)N(CC1CCCC(N(Cc2ccccc2)C(=O)c2ccc(-c3ccccc3)cc2)C1)c1cccc(OCCN2CCOCC2)c1 (racemic)
- inhibition [5]: 3%

Structure (SMILES): O=C(Nc1ccccc1)N(CC1CCCC(NCc2cccc(Cl)c2)C1)c1cccc(OCCN2CCOCC2)c1 (racemic)
- inhibition [5]: 28%

From ChEMBL document CHEMBL1138069, “Synthesis and SAR of 1,3-disubstituted cyclohexylmethyl urea and amide derivatives as non-peptidic motilin receptor antagonists” (Bioorg Med Chem Lett, 2006)
